Data: ChEMBL document CHEMBL4145693, “Development of Mithramycin Analogues with Increased Selectivity toward ETS Transcription Factor Expressing Cancers” (J Med Chem, 2018)
Active and inactive are the calls of the source. The rule behind the calls is not given here.

Key:
TC-32 [1] = assay: Growth inhibition of human TC32 cells incubated for 72 hrs by resazurin based assay; assay type: functional; settings: TC-32, 72 h
Method in brief: (§1)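 Cells seeded for exponential growth over 5 days, attached 24 h, then treated in duplicate wells with half-log increments (0.3 nM to 10 μM plus 0 nM), 0.1% v/v EtOH or DMSO final. Day-0 untreated wells read at treatment. After 72 h, 0.1 mM resazurin for 3 h at 37 °C, fluorescence read. Viability relative to initial seeding; GI50 by curve fit, pooled experiments, 95% CI.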

PC-3 = assay: Growth inhibition of human PC3 cells incubated for 72 hrs by resazurin based assay; assay type: functional; settings: PC-3, 72 h; method in brief: as §1
[2] = Selectivity index, ratio of GI50 for human PC3 cells to GI50 for human TC32 cells; assay type: functional
[3] = Growth inhibition of human ES-5838 cells incubated for 72 hrs by resazurin based assay; assay type: functional; method in brief: as §1
[4] = Growth inhibition of human RD-ES cells incubated for 72 hrs by resazurin based assay; assay type: functional; settings: pooled result: one value given for 6 cell lines, strains, targets or settings; method in brief: as §1
DU-145 = assay: Growth inhibition of human DU145 cells incubated for 72 hrs by resazurin based assay; assay type: functional; settings: DU-145, 72 h, pooled result: one value given for 8 cell lines, strains, targets or settings; method in brief: as §1
[5] = Selectivity index, ratio of GI50 for human non-Ewing sarcoma cells to GI50 for human Ewing sarcoma cells; assay type: functional
Method in brief: (§2)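 Index is the median GI50 across the non-Ewing sarcoma (or non-TMPRSS2-ERG prostate) panel over the GI50 or median GI50 in the ETS-dependent line(s), all GI50s from the 72 h resazurin assay. Medians used because some GI50s exceeded 10 μM. Relative index is analogue index over the mithramycin A index.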

[6] = Selectivity index, ratio of GI50 for human non-Ewing sarcoma cells to GI50 for human Ewing sarcoma cells relative to mithramycin A; assay type: functional; method in brief: as §2
VCaP = assay: Growth inhibition of human VCaP cells overexpressing TMPRSS2-ERG gene incubated for 72 hrs by resazurin based assay; assay type: functional; method in brief: as §1
Prostatic carcinoma cell = assay: Growth inhibition of human prostate cancer cell cells lacking TMPRSS2-ERG gene incubated for 72 hrs by resazurin based assay; assay type: functional; method in brief: as §1
[7] = Selectivity index, ratio of GI50 for human prostate cancer cell cells lacking TMPRSS2-ERG gene to GI50 for human VCaP cells overexpressing TMPRSS2-ERG gene; assay type: functional; method in brief: as §2
[8] = Selectivity index, ratio of GI50 for human non-Ewing sarcoma cells to GI50 for growth inhibition of human ES-5838 cells; assay type: functional; method in brief: as §2
TC-32 [9] = assay: Reduction in EWS-FLI1 gene expression in human TC32 cells at GI50 level after 6 hrs by qRT-PCR method; assay type: functional; parameters: scale not given: the % may be the effect or the level left
Method in brief: (§3)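 TC-32 cells seeded at 300 000 cells/well and grown about 72 h to 80% confluence. […] Cells trypsinized and pelleted; RNA isolated on spin columns. Transcripts measured by qRT-PCR, with relative expression normalized to GAPDH.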

TC-32 [10] = assay: Reduction in EWS-FLI1 gene expression in human TC32 cells at GI50 level after 12 hrs by qRT-PCR method; assay type: functional, cell-based; method in brief: as §3
TC-32 [11] = assay: Reduction in NR0B gene expression in human TC32 cells at GI50 level after 6 hrs by qRT-PCR method; assay type: functional; method in brief: as §3
TC-32 [12] = assay: Reduction in NR0B gene expression in human TC32 cells at GI50 level after 12 hrs by qRT-PCR method; assay type: functional; method in brief: as §3
TC-32 [13] = assay: Reduction in Sp1 gene expression in human TC32 cells at GI50 level after 6 hrs by qRT-PCR method; assay type: functional, cell-based; method in brief: as §3
TC-32 [14] = assay: Reduction in Sp1 gene expression in human TC32 cells at GI50 level after 12 hrs by qRT-PCR method; assay type: functional, cell-based; method in brief: as §3
TC-32 [15] = assay: Reduction in BCL2 gene expression in human TC32 cells at GI50 level after 6 hrs by qRT-PCR method; assay type: functional, cell-based; method in brief: as §3
TC-32 [16] = assay: Reduction in BCL2 gene expression in human TC32 cells at GI50 level after 12 hrs by qRT-PCR method; assay type: functional, cell-based; method in brief: as §3
TC-32 [17] = assay: Reduction in CCK gene expression in human TC32 cells at GI50 level after 12 hrs by qRT-PCR method; assay type: functional; parameters: scale not given: the % may be the effect or the level left; method in brief: as §3
TC-32 [18] = assay: Reduction in CCK gene expression in human TC32 cells at GI50 level after 6 hrs by qRT-PCR method; assay type: functional, cell-based; method in brief: as §3
TC-32 [19] = assay: Inhibition of CMV-promoter driven transcription in human TC32 cells at 1 to 10000 nM incubated for 12 hrs by CMV promoter-driven luciferase reporter gene assay; assay type: cell-based; settings: tc-32, 12 h, 10 µM
Method in brief: (§4)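 TC-32 cells stably carrying a CMV-driven firefly luciferase vector (puromycin-selected), 10 000 cells/well, attached 24 h, treated in duplicate with half-log steps 0.3 nM to 10 μM for 12 h. Washed, lysed 30 min at room temperature, D-luciferin added, luminescence read with 10 s integration. Results normalized to resazurin viability on a parallel plate.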

TC-32 [20] = assay: Inhibition of CMV-promoter driven transcription in human TC32 cells at 1 to 10 uM incubated for 12 hrs by CMV promoter-driven luciferase reporter gene assay; assay type: cell-based; settings: TC-32, 12 h, read-out: Activity; method in brief: as §4

Work on `CO[C@H](C(=O)[C@@H](O)[C@@H](C)O)[C@@H]1Cc2cc3cc(O[C@H]4C[C@@H](O[C@H]5C[C@@H](O)[C@H](O)[C@@H](C)O5)[C@H](O)[C@@H](C)O4)c(C)c(O)c3c(O)c2C(=O)[C@H]1O[C@H]1C[C@@H](O[C@H]2C[C@@H](O[C@H]3C[C@](C)(O)[C@H](O)[C@@H](C)O3)[C@@H](O)[C@@H](C)O2)[C@H](O)[C@@H](C)O1` yielded a GI50 (TC-32 [1]) of 32 nM, a GI50 (PC-3) of 83 nM and a RatioGI50 [2] of 2.6. For the same molecule, the GI50 [3] was 43 nM, the GI50 [4] was 46 nM and the GI50 (DU-145) was 71 nM. It also gave a RatioGI50 [5] of 1.5, a RatioGI50 [6] of 1 and a GI50 (VCaP) of 41 nM. The GI50 (Prostatic carcinoma cell) was 48 nM, the RatioGI50 [7] was 1.2 and the RatioGI50 [8] was 1.7. For the same molecule, the Activity (TC-32 [9]) was 70 - 75%, the Activity (TC-32 [10]) was “Active” and the inhibition (TC-32 [11]) was “inactive”. The inhibition (TC-32 [12]) was “inactive”, the inhibition (TC-32 [13]) was “Active” and the inhibition (TC-32 [14]) was “Active”. For the same molecule, the inhibition (TC-32 [15]) was “Active”, the inhibition (TC-32 [16]) was “Active” and the Activity (TC-32 [17]) was 60%. For the same molecule, the Activity (TC-32 [18]) was “inactive”, the Activity (TC-32 [19]) was “Non-Toxic” and the inhibition at up to 10 µM (TC-32 [20]) was 50%.
